Source: ChEMBL document CHEMBL2311293, “Discovery of agonists of cannabinoid receptor 1 with restricted central nervous system penetration aimed for treatment of gastroesophageal reflux disease” (J Med Chem, 2013)
≈ marks a conversion by molar mass, not a printed value.

Columns and labels:
Cannabinoid receptor 1 [1] = biological target: T1, Cannabinoid receptor 1 (Homo sapiens, UniProt P21554); test: Agonist activity at human CB1 receptor expressed in HEK293S cell membranes after 1 hr by GTPgamma[35S] binding assay relative to WIN 55,212-2
T1 sequence (P21554 whole entry): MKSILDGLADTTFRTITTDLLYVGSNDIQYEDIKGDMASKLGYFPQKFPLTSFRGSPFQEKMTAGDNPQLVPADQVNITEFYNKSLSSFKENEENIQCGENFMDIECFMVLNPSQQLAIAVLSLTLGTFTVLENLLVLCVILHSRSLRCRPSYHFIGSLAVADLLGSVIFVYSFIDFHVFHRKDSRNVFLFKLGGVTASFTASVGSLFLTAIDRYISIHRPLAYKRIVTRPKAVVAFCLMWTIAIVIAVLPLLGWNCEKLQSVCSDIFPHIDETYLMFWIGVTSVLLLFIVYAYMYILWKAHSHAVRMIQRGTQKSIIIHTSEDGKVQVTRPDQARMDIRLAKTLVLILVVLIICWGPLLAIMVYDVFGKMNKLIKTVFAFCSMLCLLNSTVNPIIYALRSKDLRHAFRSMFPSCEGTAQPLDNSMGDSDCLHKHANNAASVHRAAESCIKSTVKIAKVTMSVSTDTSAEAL
Method in brief: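 HEK293S membranes with cloned human CB1 (5 µg protein/well) in Hepes buffer pH 7.4, 100 mM NaCl, 5 mM MgCl2, 1 mM EDTA, 0.1% BSA, 15 µM GDP final. GTPγ[35S] added to start, 1 h at rt, filtered, counted. Basal from 8 wells; maximum from 8 wells with 10 µM reference agonist. Emax expressed as % of that reference. 10-point curves; mean of three experiments.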

[2] = Agonist activity at dog CB1 receptor expressed in HEK293S cell membranes after 1 hr by GTPgamma[35S] binding assay; parameters: species or system Canis lupus familiaris
Method in brief: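 Dog CB1 stably expressed in HEK293S membranes, handled as for human CB1: Hepes buffer pH 7.4 with 100 mM NaCl, 5 mM MgCl2, 1 mM EDTA, 0.1% BSA, 15 µM GDP (final); 5 µg protein/well; GTPγ[35S] tracer; 1 h at rt; filtration and scintillation counting; 10-point curves; mean of three independent experiments.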

[3] = Ratio of drug level in brain to plasma in Sprague-Dawley rat; format: ADME, cell-free; details: for Kp: Sprague-Dawley, brain and plasma, read-out: BPR
Method in brief: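 Total brain-to-plasma ratio from in vivo Sprague-Dawley rat samples, compound given as 4 h constant-rate i.v. infusion to steady state.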

[4] = Ratio of unbound fraction in brain to plasma in Sprague-Dawley rat; format: ADME, cell-free
Method in brief: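 Steady-state total brain/plasma ratio in Sprague-Dawley rats after 4 h constant-rate i.v. infusion, corrected by unbound fraction in brain (rat brain slices) and in plasma (equilibrium dialysis).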

[5] = (§1) Apparent permeability from apical to basolateral side in human Caco2 cells at pH 7.4; format: ADME, cell-based; details: Caco-2, pH 7.4
Method in brief: (§2)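 Caco-2 monolayers at pH 7.4, apparent permeability measured for apical-to-basolateral transport.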

[6] = Lipophilicity, log D of the compound; details: octanol/water
Cannabinoid receptor 2 = Cannabinoid receptor 2 (Homo sapiens, UniProt P34972); test: Displacement of [3H]-CP55,940 from human CB2 receptor expressed in Sf9 cell membranes by scintillation counting analysis
Sequence of Cannabinoid receptor 2 (P34972 whole entry): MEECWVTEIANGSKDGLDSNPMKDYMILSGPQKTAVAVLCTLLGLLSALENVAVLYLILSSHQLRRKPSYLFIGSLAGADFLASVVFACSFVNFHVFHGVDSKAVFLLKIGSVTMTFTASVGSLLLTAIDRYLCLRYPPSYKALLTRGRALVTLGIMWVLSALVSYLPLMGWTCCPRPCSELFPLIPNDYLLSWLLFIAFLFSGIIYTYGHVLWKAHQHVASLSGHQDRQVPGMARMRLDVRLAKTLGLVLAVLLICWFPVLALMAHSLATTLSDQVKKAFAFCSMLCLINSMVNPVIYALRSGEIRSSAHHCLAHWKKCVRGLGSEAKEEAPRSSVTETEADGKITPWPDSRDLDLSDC
Method in brief: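 Membranes from Sf9 cells expressing cloned hCB2 (baculovirus) in 50 mM Tris, 2.5 mM EDTA, 5 mM MgCl2, 0.5 mg/mL fatty-acid-free BSA, pH 7.4. 60 min at rt, GF/B filtration, scintillation counting. 10-point curves; IC50 mean of three independent experiments.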

Cannabinoid receptor 1 [7] = biological target: T1, Cannabinoid receptor 1; test: Displacement of [3H]-CP55,940 from human CB1 receptor expressed in HEK293S cell membranes by scintillation counting analysis
Cannabinoid receptor 1 [8] = biological target: T1, Cannabinoid receptor 1; test: Agonist activity at human CB1 receptor expressed in HEK293S cell membranes after 1 hr by GTPgamma[35S] binding assay
Cytochrome P450 2C9 = Cytochrome P450 2C9 (Homo sapiens, UniProt P11712); test: Inhibition of human recombinant CYP2C9 expressed in Escherichia coli cells; format: ADME
Sequence of Cytochrome P450 2C9 (P11712 whole entry): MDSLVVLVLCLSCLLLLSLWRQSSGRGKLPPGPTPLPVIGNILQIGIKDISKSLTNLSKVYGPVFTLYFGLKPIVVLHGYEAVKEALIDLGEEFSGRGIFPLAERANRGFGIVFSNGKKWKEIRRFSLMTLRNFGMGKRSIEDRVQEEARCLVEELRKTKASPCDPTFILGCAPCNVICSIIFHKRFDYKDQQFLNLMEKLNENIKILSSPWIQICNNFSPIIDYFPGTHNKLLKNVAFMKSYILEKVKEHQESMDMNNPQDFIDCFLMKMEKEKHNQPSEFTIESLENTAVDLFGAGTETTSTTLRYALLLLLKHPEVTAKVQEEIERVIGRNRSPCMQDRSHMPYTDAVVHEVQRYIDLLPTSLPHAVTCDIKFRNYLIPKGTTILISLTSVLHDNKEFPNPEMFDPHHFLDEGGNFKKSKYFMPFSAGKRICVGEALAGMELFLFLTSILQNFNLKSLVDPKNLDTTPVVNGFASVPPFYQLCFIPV

Cytochrome P450 3A4 = Cytochrome P450 3A4 (Homo sapiens, UniProt P08684); test: Inhibition of human recombinant CYP3A4 expressed in Escherichia coli cells; format: ADME
Sequence of Cytochrome P450 3A4 (P08684 whole entry): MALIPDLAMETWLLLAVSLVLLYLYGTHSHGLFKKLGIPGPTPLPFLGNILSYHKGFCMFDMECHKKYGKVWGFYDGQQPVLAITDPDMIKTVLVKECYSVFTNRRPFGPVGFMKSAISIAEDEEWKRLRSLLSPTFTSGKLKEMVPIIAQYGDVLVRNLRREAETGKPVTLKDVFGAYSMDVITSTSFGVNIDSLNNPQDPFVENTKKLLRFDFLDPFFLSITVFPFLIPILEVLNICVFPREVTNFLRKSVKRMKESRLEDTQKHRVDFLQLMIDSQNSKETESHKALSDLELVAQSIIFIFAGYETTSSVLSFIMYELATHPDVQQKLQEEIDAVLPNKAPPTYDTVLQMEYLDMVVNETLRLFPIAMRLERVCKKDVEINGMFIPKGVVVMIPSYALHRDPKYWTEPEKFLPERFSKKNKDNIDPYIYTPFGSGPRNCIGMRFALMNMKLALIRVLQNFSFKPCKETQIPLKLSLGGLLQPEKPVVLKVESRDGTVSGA

Canis familiaris [9] = test: Inhibition of transient lower esophageal sphincter relaxations in intragastrically dosed dog; format: functional, organism-based; details: Canis lupus familiaris
Method in brief: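 Dogs with esophagostomy and water-perfused Dentsleeve manometry (gastric, LES, esophageal pressures). Dosed intragastrically 30 min before start; TLESRs counted over 45 min. TLESR: LES pressure falls >1 mmHg/s to <2 mmHg above gastric, lasting >1 s, no swallow within 2 s before. Each dog its own control against five prior control runs; mean ± S.E.M.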

Canis familiaris [10] = test: Inhibition of transient lower esophageal sphincter relaxations in dog at 2 umol/kg dosed intragastrically measured after 10 mins; format: functional; details: Canis lupus familiaris, po
Canis familiaris [11] = test: Inhibition of transient lower esophageal sphincter relaxations in dog at 1 umol/kg dosed measured after 10 mins; format: functional; details: Canis lupus familiaris
Caco-2 = test: as §1; format: ADME, cell-based; details: Caco-2, pH 7.4; method in brief: as §2
[12] = Solubility of the compound in Hank's balanced saline solution at pH 7.4 after 24 hrs by HPLC analysis; format: physicochemical
Method in brief: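 Compound in DMSO added to Hanks balanced saline solution pH 7.4, shaken 24 h.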

[13] = biological target: Voltage-gated inwardly rectifying potassium channel KCNH2 (Homo sapiens, UniProt Q12809); test: Inhibition of human ERG expressed in CHO cells by patch clamp assay; format: cell-based
Sequence of Voltage-gated inwardly rectifying potassium channel KCNH2 (Q12809 whole entry): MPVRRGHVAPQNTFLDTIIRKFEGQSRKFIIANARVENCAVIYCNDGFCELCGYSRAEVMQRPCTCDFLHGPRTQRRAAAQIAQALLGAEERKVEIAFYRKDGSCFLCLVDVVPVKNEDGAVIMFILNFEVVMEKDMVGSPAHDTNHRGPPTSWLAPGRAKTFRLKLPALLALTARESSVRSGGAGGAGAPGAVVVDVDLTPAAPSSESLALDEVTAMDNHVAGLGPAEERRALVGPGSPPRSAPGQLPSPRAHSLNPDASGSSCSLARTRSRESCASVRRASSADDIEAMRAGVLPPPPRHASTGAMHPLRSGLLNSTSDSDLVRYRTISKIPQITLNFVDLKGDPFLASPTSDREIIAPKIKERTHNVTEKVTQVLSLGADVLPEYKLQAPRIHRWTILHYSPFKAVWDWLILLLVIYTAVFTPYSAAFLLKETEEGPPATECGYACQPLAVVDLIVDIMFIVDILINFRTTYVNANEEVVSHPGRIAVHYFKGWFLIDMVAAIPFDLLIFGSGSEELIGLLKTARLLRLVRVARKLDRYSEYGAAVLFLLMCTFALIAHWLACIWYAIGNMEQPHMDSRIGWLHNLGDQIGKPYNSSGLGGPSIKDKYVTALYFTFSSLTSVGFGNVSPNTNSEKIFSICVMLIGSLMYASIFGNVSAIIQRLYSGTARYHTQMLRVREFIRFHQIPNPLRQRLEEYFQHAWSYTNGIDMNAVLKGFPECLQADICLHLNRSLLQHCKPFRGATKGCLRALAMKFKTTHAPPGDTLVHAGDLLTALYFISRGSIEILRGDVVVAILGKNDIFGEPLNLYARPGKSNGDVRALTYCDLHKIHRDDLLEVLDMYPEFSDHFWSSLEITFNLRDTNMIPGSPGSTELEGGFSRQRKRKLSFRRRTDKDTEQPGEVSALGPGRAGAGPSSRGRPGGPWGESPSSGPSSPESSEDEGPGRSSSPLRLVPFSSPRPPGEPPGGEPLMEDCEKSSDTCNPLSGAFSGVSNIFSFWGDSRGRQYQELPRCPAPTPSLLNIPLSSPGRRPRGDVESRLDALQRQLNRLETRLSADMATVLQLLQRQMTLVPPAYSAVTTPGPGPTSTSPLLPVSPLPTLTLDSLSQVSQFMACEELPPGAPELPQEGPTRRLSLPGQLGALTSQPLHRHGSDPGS
Method in brief: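 Patch clamp (IonWorks) in CHO cells expressing hERG.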

[14] = Clearance in Sprague-Dawley rat at 2 umol/kg, iv; format: ADME, organism-based; details: in vivo
Method in brief: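 Sprague-Dawley rats given 2 µmol/kg i.v.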

[15] = Oral bioavailability in Sprague-Dawley rat at 10 umol/kg; format: ADME, organism-based; details: in vivo
Method in brief: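 Sprague-Dawley rats given 10 µmol/kg p.o., with i.v. reference dose of 2 µmol/kg.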

Compound | Emax (Cannabinoid receptor 1 [1]) | logD [6] | IC50 (Cannabinoid receptor 2) | IC50 (Cannabinoid receptor 1 [7]) | EC50 (Cannabinoid receptor 1 [8]) | also measured
C[S+]([O-])Cc1ccc(C(=O)Nc2nccnc2C(=O)NCC2CCC2)c2ccccc12 (single isomer, unassigned) [listing 1 of 2 here] | 110% | – | – | – | – | –
C[S+]([O-])Cc1ccc(C(=O)Nc2ccc(OCCOCCO)nc2C(=O)NCC2CCC2)c2ccccc12 (configuration not stated) | 120% | 3.2 | 500 nM | 7.2 nM | 5.1 nM | EC50 [2]: 3 nM; Kp [3]: 0.02; BPR [4]: 0.023; Papp A→B [5]: 26 ×10⁻⁶ cm/s; IC50 (Cytochrome P450 2C9): 6700 nM; IC50 (Cytochrome P450 3A4): 5500 nM; inhibition (Canis familiaris [9]): Dose-dependent effect; inhibition in vivo at 2 µmol/kg (Canis familiaris [10]): 31.7%; inhibition in vivo at 1 µmol/kg (Canis familiaris [11]): 5.9%
COc1ccc(NC(=O)c2ccnc3ccccc23)c(C(=O)NCC2CCC2)n1 | 51% | 5.9 | 100 nM | 15000 nM | 16 nM | –
O=C(NCC1CCOCC1)c1ncccc1NC(=O)c1cccc2ccccc12 | 110% | 5.1 | 260 nM | 31 nM | 81 nM | Kp [3]: 3
O=C(NCC1CCC1)c1ncccc1NC(=O)c1ccnc2ccccc12 | 94% | – | 82 nM | 28 nM | 79 nM | –
O=C(Nc1cccnc1C(=O)NCC1CCOCC1)c1ccc2ncsc2c1 | – | 3.5 | > 10000 nM | > 6700 nM | – | –
O=C(NCC1CCCCC1)c1ncccc1NC(=O)c1cccc2ccccc12 | 110% | 8.1 | 110 nM | 10 nM | 24 nM | –
O=C(NCC1CCCCC1)c1cc(Cl)ccc1NC(=O)c1cccc2ccccc12 | 77% | 7.8 | 1800 nM | 160 nM | 260 nM | –
O=C(NCC1CCOCC1)c1ncccc1NC(=O)c1cccc2nccnc12 | – | 2.5 | > 10000 nM | > 9900 nM | – | –
C[S+]([O-])Cc1ccc(C(=O)Nc2nccnc2C(=O)NCC2CCC2)c2ccccc12 (stereo in doubt; 18f) | – | – | 300 nM | 47 nM | 120 nM | BPR ([3]; brain): 0.022; BPR [4]: 0.03; Papp (Caco-2): 20 ×10⁻⁶ cm/s; solubility at 24 h [12]: 87 µM (≈ 38 µg/mL); IC50 [13]: 17000 nM; clearance [14]: 26 mL/min/kg; bioavailability [15]: 52%; IC50 (Cytochrome P450 2C9): > 20000 nM; IC50 (Cytochrome P450 3A4): > 20000 nM
CN(C)Cc1ccc(C(=O)Nc2cccnc2C(=O)NCC2CCC2)c2ccccc12 | 100% | – | 190 nM | – | 180 nM | –
C[S+]([O-])Cc1ccc(C(=O)Nc2nccnc2C(=O)NCC2CCC2)c2ccccc12 (single isomer, unassigned) [listing 2 of 2 here] | – | 2.7 | – | 37 nM | 32 nM | Kp [3]: 0.02; BPR [4]: 0.011; Papp (Caco-2): 9 ×10⁻⁶ cm/s
O=C(NCC1CCC1)c1nc(OCCOCCO)ccc1NC(=O)c1ccnc2ccccc12 | 130% | 4.1 | 1200 nM | 10000 nM | 14 nM | –
C[S+]([O-])Cc1ccc(C(=O)Nc2cccnc2C(=O)NCC2CCC2)c2ccccc12 (configuration not stated) | 110% | 4.6 | – | 7000 nM | 5.9 nM | –
O=C(NCC1CCC1)c1ncccc1NC(=O)c1cccc2cnccc12 | – | 5.1 | 38 nM | 220 nM | – | –
O=C(NCC1CCC1)c1ncccc1NC(=O)c1ccc(Cn2ccnn2)c2ccccc12 | 110% | 5.3 | 65 nM | 710 nM | 1.4 nM | –
C[S@+]([O-])Cc1ccc(C(=O)Nc2cccnc2C(=O)NCC2CCOCC2)c2ccccc12 | – | 2.9 | – | 600 nM | – | Papp A→B [5]: 0.61 ×10⁻⁶ cm/s
